Measurements published in ChEMBL document CHEMBL1134608, “Nucleosides and nucleotides. 200. Reinvestigation of 5'-N-ethylcarboxamidoadenosine derivatives: structure-activity relationships for P(3) purinoceptor-like proteins” (J Med Chem, 2001).

Experiments:
[1] = target: T1, Adenosine receptor A2b (Rattus norvegicus) (UniProt P29276); assay: Agonist activity as cAMP production in CHO cells expressing rat Adenosine A2B receptor at 100 uM; assay type: functional, cell-based
T1 sequence (whole entry): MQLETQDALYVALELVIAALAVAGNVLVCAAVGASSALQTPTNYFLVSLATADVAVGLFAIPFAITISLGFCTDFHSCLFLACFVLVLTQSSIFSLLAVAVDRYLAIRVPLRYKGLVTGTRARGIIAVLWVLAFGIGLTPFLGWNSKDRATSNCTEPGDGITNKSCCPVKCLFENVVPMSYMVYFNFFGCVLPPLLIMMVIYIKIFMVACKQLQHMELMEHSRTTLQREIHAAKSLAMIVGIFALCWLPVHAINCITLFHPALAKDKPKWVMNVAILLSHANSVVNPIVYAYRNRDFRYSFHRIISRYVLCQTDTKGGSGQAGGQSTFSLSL
Method in brief: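 Rat A2B receptor cDNA transfected into CHO cells; agonism read as cAMP production with test compound at 100 µM, given as percentage of NECA-induced activity.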

Adenosine receptor A1 = target: T2, Adenosine receptor A1 (Rattus norvegicus, UniProt P25099); assay: Binding activity against Adenosine A1 receptor from rat brain membranes using [3H]8-cyclopentyl-1,3-dipropylxanthine (DPCPX)
T2 sequence (P25099 whole entry): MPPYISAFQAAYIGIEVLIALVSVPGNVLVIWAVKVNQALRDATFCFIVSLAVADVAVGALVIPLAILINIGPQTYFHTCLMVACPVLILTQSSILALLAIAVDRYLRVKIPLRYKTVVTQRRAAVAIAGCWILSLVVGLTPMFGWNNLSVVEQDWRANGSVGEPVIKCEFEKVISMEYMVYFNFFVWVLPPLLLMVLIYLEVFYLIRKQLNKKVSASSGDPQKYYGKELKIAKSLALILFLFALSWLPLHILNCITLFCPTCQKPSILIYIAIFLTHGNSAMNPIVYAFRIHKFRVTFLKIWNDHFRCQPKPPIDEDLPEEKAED

Adenosine receptor A2a = Adenosine receptor A2a (Rattus norvegicus, UniProt P30543); assay: Binding affinity for Adenosine A2A receptor in rat brain membranes using [3H]CGS-21680; assay type: cell membranes
Sequence of Adenosine receptor A2a (P30543 whole entry): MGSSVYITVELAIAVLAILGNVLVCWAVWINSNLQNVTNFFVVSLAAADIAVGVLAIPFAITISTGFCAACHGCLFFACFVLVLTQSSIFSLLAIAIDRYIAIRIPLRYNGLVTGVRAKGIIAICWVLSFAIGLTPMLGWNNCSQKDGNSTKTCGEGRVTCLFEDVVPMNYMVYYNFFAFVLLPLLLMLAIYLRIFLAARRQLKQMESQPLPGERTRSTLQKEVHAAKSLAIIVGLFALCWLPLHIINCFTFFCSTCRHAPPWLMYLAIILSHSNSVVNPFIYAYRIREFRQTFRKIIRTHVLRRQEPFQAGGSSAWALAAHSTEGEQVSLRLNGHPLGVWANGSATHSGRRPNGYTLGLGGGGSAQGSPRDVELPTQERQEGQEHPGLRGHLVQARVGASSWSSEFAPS

Adenosine receptor A3 = target: T3, Adenosine receptor A3 (Rattus norvegicus, UniProt P28647); assay: Binding affinity for adenosine A3 receptor in CHO cell membranes using [125I]IB-MECA
T3 sequence (P28647 whole entry): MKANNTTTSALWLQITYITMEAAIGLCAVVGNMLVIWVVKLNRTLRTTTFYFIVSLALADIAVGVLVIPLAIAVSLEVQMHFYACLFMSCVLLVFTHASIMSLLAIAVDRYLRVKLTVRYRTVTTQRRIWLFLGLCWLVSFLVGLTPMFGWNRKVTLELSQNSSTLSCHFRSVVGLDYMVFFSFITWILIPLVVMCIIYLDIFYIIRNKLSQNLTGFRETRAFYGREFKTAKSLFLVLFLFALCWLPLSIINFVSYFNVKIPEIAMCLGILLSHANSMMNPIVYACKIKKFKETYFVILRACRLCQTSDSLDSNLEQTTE

Rattus norvegicus [2] = species on record: Rattus norvegicus; assay: Ratio of affinity for A3 and P3LP receptors
Rattus norvegicus [3] = species on record: Rattus norvegicus; assay: Ratio of affinity for A1 AND P3LP receptor
Rattus norvegicus [4] = species on record: Rattus norvegicus; assay: Ratio of affinity for A2A and P3LP receptors

Row | SMILES | Activity [1] | Ki (Adenosine receptor A1) [nM] | Ki (Adenosine receptor A2a) [nM] | Ki (Adenosine receptor A3) [nM] | Ratio (Rattus norvegicus [2]) | Ratio (Rattus norvegicus [3]) | Ratio (Rattus norvegicus [4])
1 | CCNC(=O)[C@H]1O[C@@H](n2cnc3c(N)ncnc32)[C@H](O)[C@@H]1O | 100 | – | – | – | – | – | –
2 | Nc1ncnc2c1ncn2[C@@H]1O[C@H](C(=O)NC2CCCCC2)[C@@H](O)[C@H]1O | 1.9% | 5020 | 2500 | 15100 | 830 | 275 | 137
3 | CCCCCNC(=O)[C@H]1O[C@@H](n2cnc3c(N)ncnc32)[C@H](O)[C@@H]1O | 3.4% | 979 | 605 | 5560 | 456 | 80.2 | 49.6
4 | C#CC(O)[C@H]1O[C@@H](n2cnc3c(N)ncnc32)[C@H](O)[C@@H]1O (some centres not stated) | 10% | 897 | 2110 | 310000 | 15500 | 44.9 | 105
